From PMC4137986 (Chemical Research in Toxicology, 2014)
Entries after “also recorded” stand apart in the source; their conditions may differ. Where two headings read alike, the source gives them in different places.

What was measured:
P450 1A1 [1] = target: T1, P450 1A1 (Homo sapiens, UniProt P04798); assay: P450 1A1-dependent deethylation of resorufin ethyl ether; type: biochemical
T1 sequence (P04798 1-512): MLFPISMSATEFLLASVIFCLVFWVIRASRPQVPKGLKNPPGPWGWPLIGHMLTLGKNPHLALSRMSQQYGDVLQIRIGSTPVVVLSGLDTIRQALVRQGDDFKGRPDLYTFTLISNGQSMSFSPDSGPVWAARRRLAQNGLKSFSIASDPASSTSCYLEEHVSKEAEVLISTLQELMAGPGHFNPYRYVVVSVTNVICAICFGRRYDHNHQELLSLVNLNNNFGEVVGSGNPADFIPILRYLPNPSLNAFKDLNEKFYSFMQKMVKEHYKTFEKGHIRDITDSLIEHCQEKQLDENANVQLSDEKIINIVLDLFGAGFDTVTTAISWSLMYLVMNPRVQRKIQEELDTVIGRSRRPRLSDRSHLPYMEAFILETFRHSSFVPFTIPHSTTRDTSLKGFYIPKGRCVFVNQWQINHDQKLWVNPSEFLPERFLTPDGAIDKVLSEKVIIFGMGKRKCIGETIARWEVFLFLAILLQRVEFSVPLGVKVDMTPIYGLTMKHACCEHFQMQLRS

P450 1A2 = target: T2, P450 1A2 (Homo sapiens, UniProt P05177); assay: P450 1A2-dependent demethylation of resorufin methyl ether; type: biochemical
T2 sequence (P05177 1-516): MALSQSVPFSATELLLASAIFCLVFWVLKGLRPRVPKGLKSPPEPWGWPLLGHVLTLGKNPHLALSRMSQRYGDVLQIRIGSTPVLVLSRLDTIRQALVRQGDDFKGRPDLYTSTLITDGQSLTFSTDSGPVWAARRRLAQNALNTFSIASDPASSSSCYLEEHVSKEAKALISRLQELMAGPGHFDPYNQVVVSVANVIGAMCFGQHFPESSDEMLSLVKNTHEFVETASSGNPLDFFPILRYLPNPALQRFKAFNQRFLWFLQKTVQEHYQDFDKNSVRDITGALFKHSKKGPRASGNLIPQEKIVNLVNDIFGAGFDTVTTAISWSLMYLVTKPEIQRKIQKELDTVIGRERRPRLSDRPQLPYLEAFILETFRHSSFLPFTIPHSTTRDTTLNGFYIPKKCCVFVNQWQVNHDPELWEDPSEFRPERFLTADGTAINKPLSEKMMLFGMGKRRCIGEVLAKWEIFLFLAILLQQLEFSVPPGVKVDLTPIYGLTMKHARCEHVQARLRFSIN

P450 1A2 over P450 1A1 = target: T3, P450 1A2 over P450 1A1 (Homo sapiens, UniProt P05177); assay: as above; type: biochemical; conditions: human, recombinant human CYP1A1 and CYP1A2 supersomes, pH 7.6
T3 sequence (P05177 1-516): T2 sequence (P05177 1-516)

P450 2B1 = target: T4, P450 2B1 (Rattus norvegicus, UniProt P00176); assay: P450 2B1-dependent depentylation of resorufin pentyl ether; type: biochemical
T4 sequence (P00176 1-491): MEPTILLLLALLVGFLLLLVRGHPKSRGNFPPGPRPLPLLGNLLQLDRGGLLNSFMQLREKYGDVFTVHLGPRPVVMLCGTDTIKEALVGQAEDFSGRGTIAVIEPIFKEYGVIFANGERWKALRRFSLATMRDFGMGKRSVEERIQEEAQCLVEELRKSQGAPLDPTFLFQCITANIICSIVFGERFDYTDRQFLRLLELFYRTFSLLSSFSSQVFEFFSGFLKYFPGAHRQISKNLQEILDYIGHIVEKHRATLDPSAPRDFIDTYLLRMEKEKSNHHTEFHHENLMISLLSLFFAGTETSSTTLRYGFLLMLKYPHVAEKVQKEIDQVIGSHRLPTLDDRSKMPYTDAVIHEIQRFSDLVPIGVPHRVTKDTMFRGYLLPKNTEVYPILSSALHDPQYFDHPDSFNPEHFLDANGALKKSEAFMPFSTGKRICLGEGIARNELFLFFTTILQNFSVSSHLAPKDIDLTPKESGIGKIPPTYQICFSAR
Method in brief: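 Rat P450 2B1 microsomes (5 nM final) were used in 0.1 M potassium phosphate pH 7.6 with MgCl2, with 5 μM resorufin pentyl ether in DMSO. Reactions were started with an NADPH-regenerating system (NADP+, glucose 6-phosphate, G6PDH) and run at 37 °C. Resorufin formation was followed continuously at ex 535/em 585 nm.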

P450 1A1 [2] = target: T1, P450 1A1; assay: Time-dependent inhibition kinetics of P450 1A1; type: biochemical; conditions: for time-dependent inhibition of P450 1A1 (type of inhibition): time-course curves; for kinact: read-out: limiting kinact
Method in brief: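 Human P450 1A1 microsomes (1.6 nM) were used with 5 μM resorufin ethyl ether in pH 7.6 phosphate buffer, with the NADPH-regenerating system added to start the reaction at 37 °C. Product was monitored continuously for 6 min at several inhibitor concentrations. Progress curves were fitted to second-order polynomials, and their derivatives gave activity over time. Semilog plots gave t1/2 (0.693/kinact), and KI and limiting kinact came from Kitz–Wilson plots (1/kinact vs 1/[I]).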

P450 1A1 [3] = target: T1, P450 1A1; assay: NADPH-dependency assay; type: biochemical; conditions: for NADPH-dependency of the inhibition of P450 1A1: 5 min preincubation with vs without NADPH
Method in brief: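 Human P450 1A1 microsomes (1.6 nM final) were used in 0.1 M potassium phosphate pH 7.6 with MgCl2, with inhibitor in DMSO at 0.00625 or 0.1 μM. Preincubation was 5 min at 37 °C either with an NADPH-regenerating system, then started with 5 μM resorufin ethyl ether, or without NADPH, then started with regenerating system plus substrate. Resorufin time-course was read at ex 535/em 585 nm, 37 °C.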

P450 1A1 over P450 1A2 = target: T5, P450 1A1 over P450 1A2 (Homo sapiens, UniProt P04798); assay: P450 1A1-dependent deethylation of resorufin ethyl ether; type: biochemical; conditions: human, recombinant human CYP1A1 and CYP1A2 supersomes, pH 7.6
T5 sequence (P04798 1-512): T1 sequence (P04798 1-512)

P450 1A1 [4] = target: T1, P450 1A1; conditions: read-out: Ki of well-known P450 1A1 inhibitors; cited from earlier work

Row | Ki (P450 1A1 [1]) [nM] | Ki (P450 1A2) [µM] | Ki (P450 2B1) [µM] | NADPH-dependency of the inhibition of P450 1A1 (P450 1A1 [3]) | effect of 5 min preincubation with NADPH on P450 1A1 activity (P450 1A1 [3]; inhibitor 0.1 μM) | Ki (P450 1A1 [2]) [nM] | kinact (P450 1A1 [2]) [s⁻¹] | Structure (SMILES) | selectivity ratio at 6 min (P450 1A2 over P450 1A1) | time-dependent inhibition of P450 1A1 (type of inhibition) (P450 1A1 [2]) | effect of 5 min preincubation with NADPH on P450 1A1 activity (P450 1A1 [3]; inhibitor 0.00625 μM) | selectivity ratio at 6 min (P450 1A1 over P450 1A2) | Ki (P450 1A1 [4]) [nM]
1 | 1230 |  |  | exhibit NADPH-dependency | considerable inhibition | 510 ± 90 | 0.0011 | C#Cc1cccc2oc(-c3ccccc3)cc(=O)c12 [5EF, 5-Ethynylflavone] |  | time- and concentration-dependently inhibit P450 1A1 |  |  | 
2 | 35 | 6.2 |  | exhibit NADPH-dependency |  | 43 ± 8 | 0.0055 | C#Cc1ccc2oc(-c3ccccc3)cc(=O)c2c1 [6EF, 6-Ethynylflavone] |  | time- and concentration-dependently inhibit P450 1A1 | complete inhibition | 177 | 
3 |  |  |  | exhibit NADPH-dependency |  | 35 ± 12 | 0.007 | C#Cc1ccc2c(=O)cc(-c3ccccc3)oc2c1 [7EF, 7-Ethynylflavone] |  | time- and concentration-dependently inhibit P450 1A1 | complete inhibition; also recorded: completely subvert the enzymatic activity |  | 

Second part, the compound before the results:

Row | Structure (SMILES) | Ki (P450 1A1 [1]) [nM] | Ki (P450 1A2) [µM] | Ki (P450 2B1) [µM] | NADPH-dependency of the inhibition of P450 1A1 (P450 1A1 [3]) | effect of 5 min preincubation with NADPH on P450 1A1 activity (P450 1A1 [3]; inhibitor 0.1 μM) | Ki (P450 1A1 [2]) [nM] | kinact (P450 1A1 [2]) [s⁻¹] | selectivity ratio at 6 min (P450 1A2 over P450 1A1) | time-dependent inhibition of P450 1A1 (type of inhibition) (P450 1A1 [2]) | effect of 5 min preincubation with NADPH on P450 1A1 activity (P450 1A1 [3]; inhibitor 0.00625 μM) | selectivity ratio at 6 min (P450 1A1 over P450 1A2) | Ki (P450 1A1 [4]) [nM]
4 | C#Cc1ccccc1-c1cc(=O)c2ccccc2o1 [2′EF, 2′-Ethynylflavone] | 1640 | 0.23 | 15.7 | does not NADPH-dependently inhibit P450 1A1 | slight influence on enzymatic activity |  |  | 7.2 | only a competitive inhibitor |  |  | 
5 | C#Cc1cccc(-c2cc(=O)c3ccccc3o2)c1 [3′EF, 3′-Ethynylflavone] |  |  |  | exhibit NADPH-dependency |  | 53 ± 7 | 0.00767 |  | time- and concentration-dependently inhibit P450 1A1 | complete inhibition; also recorded: completely subvert the enzymatic activity |  | 
6 | C#Cc1ccc(-c2cc(=O)c3ccccc3o2)cc1 [4′EF, 4′-Ethynylflavone] |  | 3.26 |  | exhibit NADPH-dependency |  | 56 ± 14 | 0.0055 |  | time- and concentration-dependently inhibit P450 1A1 | complete inhibition | 85 | 
7 | C#Cc1ccc2cc(-c3ccccc3)c(=O)oc2c1 [7E3PC, 7-ethynyl-3-phenylcoumarin, reference compound] | 740 |  |  |  |  |  |  |  |  |  |  | 
8 | c1cc2ccc3cccc4ccc(c1)c2c34 [pyrene] |  |  |  |  |  |  |  |  |  |  |  | ~40
9 | O=c1cc(-c2ccccc2)oc2c1ccc1ccccc12 [αNF, α-naphthoflavone] |  |  |  |  |  |  |  |  |  |  |  | ~40
